Measured values: ChEMBL document CHEMBL3393011, “Magnolol Inhibits RANKL-induced osteoclast differentiation of raw 264.7 macrophages through heme oxygenase-1-dependent inhibition of NFATc1 expression” (J Nat Prod, 2015)
The source made the active and inactive calls. The calls are words filed in the database; no cut-off is given here.

Assays:
[1] = test system: RAW264.7; test: Induction of HO-1 protein expression in RANKL-induced mouse RAW264.7 cells up to 20 uM after 48 hrs by Western blot analysis
[2] = test system: RAW264.7; test: Inhibition of MMP9 activity in RANKL-induced mouse RAW264.7 cells at 20 uM after 5 days by gelatin zymography in presence of tin protoporphyrin 9 (SnPP)
[3] = test system: RAW264.7; test: Antiosteoclast activity in mouse RAW264.7 cells assessed as reduction of RANKL-induced osteoclasts differentiation by measuring TRAP activity after 5 days in presence of tin protoporphyrin 9 (SnPP); type: functional, cell-based
Summary of the method: (§1)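 RANKL 50 ng/mL for 5 days in α-MEM with 10% FBS after 24 h seeding; SnPP 10 μM with test compound. TRAP+ multinucleated cells (≥3 nuclei) counted after formalin fixation and staining. TRAP activity: fixed cells in 50 mM citrate pH 4.6, 10 mM tartrate, 5 mM pNPP for 1 h, stopped with 0.1 N NaOH, A410, as % of RANKL-alone.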

[4] = test system: RAW264.7; test: Induction of nuclear accumulation of Nrf2 in RANKL-induced mouse RAW264.7 cells up to 20 uM after 3 hrs by Western blot analysis; type: functional, cell-based
Summary of the method: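 Nuclear protein extracted with hypotonic then hypertonic (420 mM NaCl) buffers after 3 h RANKL 50 ng/mL with compound. Samples run on 12% SDS-PAGE and immunoblotted; at least three independent experiments.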

[5] = target: MAP kinase p38 (Mus musculus) (UniProt P47811+O08911+Q9WUI1+Q9Z1B7); test: Inhibition of RANKL-stimulated p38 MAPK phosphorylation in mouse RAW264.7 cells at 20 uM by Western blotting analysis; type: cell-based
Summary of the method: (§2)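 Compound added 2 h before RANKL, followed by 15 min further incubation. Total cell lysates blotted on 12% SDS-PAGE for total and phosphorylated MAPKs, with milk block, primary overnight at 4 °C, HRP secondary, chemiluminescence and densitometry. At least three independent experiments.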

[6] = test system: RAW264.7; test: Inhibition of MMP9 activity in RANKL-induced mouse RAW264.7 cells at 20 uM after 5 days by gelatin zymography
[7] = test system: RAW264.7; test: Antiosteoclast activity in mouse RAW264.7 cells assessed as reduction of RANKL-induced osteoclasts differentiation by measuring TRAP positive multinucleated cells after 5 days in presence of tin protoporphyrin 9 (SnPP); type: functional, cell-based
Summary of the method: as §1

[8] = test system: RAW264.7; test: Inhibition of NFATc1 expression in RANKL-induced mouse RAW264.7 cells at 20 uM after 24 hrs by immunofluorescence staining; type: functional, cell-based
Summary of the method: (§3)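 Compound 20 μM, alone or with SnPP 10 μM, plus RANKL 50 ng/mL for 24 h. Nuclear NFATc1 by western blot of nuclear extracts, and by immunofluorescence: methanol-fixed cells, 4% BSA block, anti-NFATc1 1:100 overnight at 4 °C, FITC secondary, DAPI counterstain. n = 5.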

[9] = test system: RAW264.7; test: Inhibition of RANKL-induced H2O2 production in mouse RAW264.7 cells pretreated for 2 hrs before RANKL stimulation for 10 mins
[10] = test system: RAW264.7; test: Antiosteoclast activity in mouse RAW264.7 cells assessed as reduction of RANKL-induced osteoclasts differentiation by measuring TRAP positive multinucleated cells after 5 days; type: functional, cell-based
Summary of the method: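 Cells seeded 24 h, then 5 days in α-MEM with 10% FBS, RANKL 50 ng/mL and test compound. Cells fixed in 10% formalin 10 min and TRAP-stained. Multinucleated TRAP+ cells with three or more nuclei counted by light microscopy; mean ± SD, n = 5.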

[11] = test system: RAW264.7; test: Inhibition of RANKL-induced superoxide anion production in mouse RAW264.7 cells pretreated for 2 hrs before RANKL stimulation for 10 mins
[12] = test system: RAW264.7; test: Inhibition of NFATc1 expression in RANKL-induced mouse RAW264.7 cells at 20 uM after 24 hrs by immunofluorescence staining in presence of tin protoporphyrin 9 (SnPP); type: functional, cell-based
Summary of the method: as §3

[13] = test system: RAW264.7; test: Inhibition of RANKL-stimulated ERK phosphorylation in mouse RAW264.7 cells at 20 uM by Western blotting analysis; type: cell-based
Summary of the method: as §2

[14] = test system: RAW264.7; test: Inhibition of RANKL-stimulated JNK phosphorylation in mouse RAW264.7 cells at 20 uM by Western blotting analysis; type: cell-based
Summary of the method: as §2

[15] = test system: RAW264.7; test: Cytotoxicity against mouse RAW264.7 cells assessed as cell viability at 5 to 20 uM after 24 hrs by MTT assay; type: cell-based; conditions: raw264.7, 24 h
Summary of the method: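 Cells grown in DMEM with 10% heat-inactivated FBS. Exposure to compound or 0.1% DMSO vehicle for 24 h. MTT added 1 h at 37 °C, formazan dissolved in DMSO and read at 570 nm.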

Compound: C=CCc1ccc(O)c(-c2cc(CC=C)ccc2O)c1 [MAGNOLOL]
- Activity [1]: Active
- inhibition [2]: inactive
- Activity [3]: inactive
- Activity [4]: Active
- inhibition [5]: Active
- inhibition [6]: Active
- Activity [7]: inactive
- inhibition [8]: Active
- inhibition [9]: Dose-dependent effect
- Activity [10]: Dose-dependent effect
- inhibition [11]: Dose-dependent effect
- inhibition [12]: inactive
- inhibition [13]: Active
- inhibition [14]: Active
- Activity [15]: Non-toxic
